Results published in publication PMC6694902 (Journal of Taibah University Medical Sciences, 2017).
Values after ≈ are worked out from the molar mass of the structure shown. Values joined by “and” are separate entries in the source; they are usually repeats but may differ in a detail not shown here. Equal entries are not always repeated.

Tests used:
[1] = system: Candida albicans (MTCC 3017); assay: Minimum inhibitory concentration; type: cell-based; details: for MIC: Candida albicans, MTCC3017, read-out: Minimum inhibitory concentration (MIC), C. albicans; for Minimum inhibitory concentration (MIC), C. albicans: 31.25–500 µg/mL tested, 37 °C, 18–24 h
Procedure, shortened: (§1)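 MIC was determined in agar wells on Sabouraud dextrose agar seeded with the fungal strain (McFarland 0.5, 1.5 × 10^6 CFU/mL). DMF stocks at 1 mg/mL were diluted two-fold to five levels (31.25–500 µg/mL) and loaded into wells, with fluconazole as reference. After 18–24 h at 37 °C, the lowest inhibitory concentration was taken as the MIC.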

[2] = system: Staphylococcus aureus (res); assay: Minimum inhibitory concentration; type: cell-based; details: for MIC: Staphylococcus aureus, read-out: Minimum inhibitory concentration (MIC), S. aureus (res), 31.25–500 µg/mL tested, 37 °C, 18–24 h; for Minimum inhibitory concentration (MIC), S. aureus (res): 31.25–500 µg/mL tested, 37 °C, 18–24 h
Procedure, shortened: (§2)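 MIC was determined in nutrient agar wells seeded with bacteria (McFarland 0.5, 1.5 × 10^6 CFU/mL). E. coli (res) and S. aureus (res) were clinical isolates; K. pneumoniae was MTCC 109. DMF stocks at 1 mg/mL were diluted two-fold to five levels (31.25–500 µg/mL) in wells, with amoxicillin and ampicillin as references. Plates were incubated at 37 °C for 18–24 h.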

Escherichia coli (res) [3] = assay: Agar well diffusion, zone of inhibition; type: cell-based; details: mean ± S.D., n = 6; resistant to norfloxacin, ofloxacin, ampicillin, cefixime, nitrofurantoin
Procedure, shortened: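 Clinical isolate from a faecal sample (Bhubaneswar hospital). Nutrient agar plates were seeded with a 1.5 × 10^6 CFU/mL suspension matched to McFarland 0.5. Test compound was loaded into the agar wells from a DMF stock (1 mg/mL). Plates were incubated at 37 °C for 18–24 h and the inhibition zone was read. Amoxicillin and ampicillin were the reference antibiotics.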

[4] = system: Klebsiella pneumoniae (MTCC 109); assay: Agar well diffusion, zone of inhibition; type: cell-based; details: mean ± S.D., n = 6
Procedure, shortened: (§3)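 Agar well diffusion on nutrient agar. K. pneumoniae MTCC 109 came from IMTECH; S. aureus (res) was an Utkal University isolate. Plates were seeded with 1.5 × 10^6 CFU/mL suspensions (McFarland 0.5). Test compounds were dissolved in DMF (1 mg/mL stock) and placed in wells, with amoxicillin and ampicillin as references. Plates were kept at 37 °C for 18–24 h, then zones were read.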

[5] = system: Candida albicans (MTCC 3017); assay: Agar well diffusion, zone of inhibition; type: cell-based; details: mean ± S.D., n = 6
Procedure, shortened: (§4)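 Agar well diffusion on Sabouraud dextrose agar. C. albicans MTCC 3017 came from IMTECH; C. neoformans was an Utkal University strain. Plates were seeded with 1.5 × 10^6 CFU/mL suspensions (McFarland 0.5). Test compounds were dissolved in DMF (1 mg/mL stock) and loaded into wells, with fluconazole as reference. Incubation was 37 °C for 18–24 h, and zones were measured.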

[6] = DPPH radical scavenging assay; type: biochemical; details: mean ± S.D., n = 3; for IC50 (DPPH radical scavenging): graphically determined
Procedure, shortened: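 DPPH scavenging, a modified method, was read as absorbance at 517 nm for test compounds at several concentrations. BHT served as standard, and DPPH in methanol served as control. Percent inhibition was calculated from control and sample absorbances, and IC50 was obtained graphically. Data were analysed by one-way ANOVA with Dunnett's post hoc test.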

Cryptococcus neoformans [7] = assay: Agar well diffusion, zone of inhibition; type: cell-based; details: mean ± S.D., n = 6
Procedure, shortened: as §4

[8] = system: Staphylococcus aureus (res); assay: Agar well diffusion, zone of inhibition; type: cell-based; details: mean ± S.D., n = 6; resistant to norfloxacin, ofloxacin, ampicillin, cefotaxime
Procedure, shortened: as §3

Cryptococcus neoformans [9] = assay: Minimum inhibitory concentration; type: cell-based; details: for MIC: Cryptococcus neoformans, read-out: Minimum inhibitory concentration (MIC), C. neoformans; for Minimum inhibitory concentration (MIC), C. neoformans: 31.25–500 µg/mL tested, 37 °C, 18–24 h
Procedure, shortened: as §1

Escherichia coli (res) [10] = assay: Minimum inhibitory concentration; type: cell-based; details: for MIC: Escherichia coli, read-out: Minimum inhibitory concentration (MIC), E. coli (res), 31.25–500 µg/mL tested, 37 °C, 18–24 h; for Minimum inhibitory concentration (MIC), E. coli (res): 31.25–500 µg/mL tested, 37 °C, 18–24 h
Procedure, shortened: as §2

[11] = system: Klebsiella pneumoniae (MTCC 109); assay: Minimum inhibitory concentration; type: cell-based; details: for Minimum inhibitory concentration (MIC), K. pneumoniae: 31.25–500 µg/mL tested, 37 °C, 18–24 h
Procedure, shortened: as §2

Compound | MIC [1] | MIC [2] | zone of inhibition, E. coli (res) (Escherichia coli (res) [3]) | zone of inhibition, K. pneumoniae [4] | zone of inhibition, C. albicans [5] | % Inhibition (DPPH) ([6]; Conc. 10 μg/mL) | % Inhibition (DPPH) ([6]; Conc. 30 μg/mL) | % Inhibition (DPPH) ([6]; Conc. 50 μg/mL) | % Inhibition (DPPH) ([6]; Conc. 70 μg/mL) | IC50 (DPPH radical scavenging) [6] | zone of inhibition, C. neoformans (Cryptococcus neoformans [7]) | zone of inhibition, S. aureus (res) [8] | MIC (Cryptococcus neoformans [9]) | MIC (Escherichia coli (res) [10]) | MIC ([11]; Klebsiella pneumoniae, MTCC109, read-out: Minimum inhibitory concentration (MIC), K. pneumoniae, 31.25–500 µg/mL tested, 37 °C, 18–24 h) | Minimum inhibitory concentration (MIC), C. albicans [1] | Minimum inhibitory concentration (MIC), S. aureus (res) [2] | Minimum inhibitory concentration (MIC), E. coli (res) (Escherichia coli (res) [10]) | Minimum inhibitory concentration (MIC), C. neoformans (Cryptococcus neoformans [9]) | Minimum inhibitory concentration (MIC), K. pneumoniae [11]
Cc1cc(N=Nc2ccc(O)c(C=Nc3nc(-c4ccccc4)cs3)c2)ccc1Br [5a(Lig), 4-[(4-bromo-3-methylphenyl)diazenyl)-2-[(4-phenylthiazol-2-ylimino)methyl]phenol] | 250 µg/mL (≈ 524 µM) | 31.2 µg/mL (≈ 65.5 µM) | 13.67 ± 2.34 mm | 12.67 ± 2.25 mm | 12.17 ± 2.23 mm | 27.99 ± 0.04% | 39.34 ± 0.02% | 49.09 ± 0.07% | 63.9 ± 0.05% | 56 ± 0.78 µg/mL (≈ 117 µM) | 13.33 ± 1.37 mm | 15.83 ± 2.79^∗ mm | 250 µg/mL (≈ 524 µM) | – | – | – | – | – | – | –
Cc1cc(N=Nc2ccc(O)c(C=Nc3nc(-c4ccc(Cl)cc4)cs3)c2)ccc1Br [5b(Lig), 4-[(4-bromo-3-methylphenyl)diazenyl]-2-[(4-(4-chlorophenyl)thiazol-2-ylimino)methyl]phenol] | 250 µg/mL (≈ 488 µM) | – | 15.33 ± 2.07 mm | 13.5 ± 2.43 mm | 12 ± 1.27 mm | 19.26 ± 0.04% | 38.53 ± 0.09% | 48.33 ± 0.07% | 79.89 ± 0.06% | 52 ± 1.13 µg/mL (≈ 102 µM) | 12.33 ± 1.75 mm | 11.5 ± 1.87 mm | 250 µg/mL (≈ 488 µM) | 31.2 µg/mL (≈ 61.1 µM) | – | – | – | – | – | –
Cc1cc(C(C)(C)C)c(O)c(C(C)(C)C)c1 [BHT, butylated hydroxy toluene, reference compound] | – | – | – | – | – | 32.32 ± 0.01% | 49.54 ± 0.01% | 59.99 ± 0.10% | 87.74 ± 0.06% | 31 ± 0.70 µg/mL (≈ 141 µM) | – | – | – | – | – | – | – | – | – | –
Cc1cc(N=Nc2ccc(O)c(C=O)c2)ccc1Br [Compound 4e, 5-[(4-Bromo-3-methylphenyl)diazenyl]-2-hydroxybenzaldehyde] | 500 µg/mL (≈ 1570 µM) | 31.2 µg/mL (≈ 97.9 µM) | 15.83 ± 1.47^∗ mm | 15.17 ± 2.14 mm | 10.17 ± 1.84 mm | 17.96 ± 0.03% | 29.54 ± 0.05% | 33.64 ± 0.09% | 56.39 ± 0.08% | 72 ± 1.4 µg/mL (≈ 226 µM) | 12.5 ± 1.52 mm | 16.17 ± 2.04^∗ mm | 250 µg/mL (≈ 783 µM) | 31.2 µg/mL (≈ 97.9 µM) | 31.2 µg/mL (≈ 97.9 µM) | – | – | – | – | –
Cc1cc(N=Nc2ccc([O][Cu][O]c3ccc(N=Nc4ccc(Br)c(C)c4)cc3C=Nc3nc(-c4ccccc4)cs3)c(C=Nc3nc(-c4ccccc4)cs3)c2)ccc1Br [Compound 6b, Bis[{4-((4-bromo-3-methylphenyl)diazenyl)-2-((4-phenylthiazol-2-ylimino)methyl)phenoxy}] copper,] | – | – | 15.83 ± 1.84^∗ mm | 16 ± 2.37^∗ mm | 13.33 ± 2.34 mm | 28.43 ± 0.07% | 41.83 ± 0.02% | 51.41 ± 0.05% | 79.97 ± 0.06% | 48 ± 0.89 µg/mL | 12.67 ± 1.51 mm | 18.33 ± 1.75^∗ mm | – | – | – | 125 µg/mL | 31.25 µg/mL | 31.25 µg/mL | 250 µg/mL | 31.25 µg/mL
Cc1cc(N=Nc2ccc([O][Ni][O]c3ccc(N=Nc4ccc(Br)c(C)c4)cc3C=Nc3nc(-c4ccccc4)cs3)c(C=Nc3nc(-c4ccccc4)cs3)c2)ccc1Br [Compound 6c, Bis[{4-((4-bromo-3-methylphenyl)diazenyl)-2-((4-phenylthiazol-2-ylimino)methyl)phenoxy}] nickel] | – | – | – | 14.67 ± 3.14 mm | 11.33 ± 1.51 mm | 25.43 ± 0.08% | 39.65 ± 0.09% | 61.41 ± 0.04 % | 83.11 ± 0.04% | 40 ± 0.59 µg/mL | 15.83 ± 1.84 mm | 14.83 ± 1.84 mm | – | – | – | 250 µg/mL | 62.5 µg/mL | – | 31.25 µg/mL | 62.5 µg/mL
Cc1cc(N=Nc2ccc([O][Co][O]c3ccc(N=Nc4ccc(Br)c(C)c4)cc3C=Nc3nc(-c4ccc(Cl)cc4)cs3)c(C=Nc3nc(-c4ccc(Cl)cc4)cs3)c2)ccc1Br [Compound 6d, Bis[4-{(4-bromo-3-methylphenyl)diazenyl}-2-{(4-(4-chlorophenyl)thiazol-2-ylimino)methyl}phenoxy]cobalt] | – | – | 15.5 ± 3.21 mm and 15.5 ± 3.21^∗ mm | 16.17 ± 2.99 mm and 16.17 ± 2.99^∗ mm | 12.67 ± 2.34 mm | 36.53 ± 0.02 % | 43.03 ± 0.04% | 61.97 ± 0.08 % | 73.78 ± 0.07% | 38 ± 1.4 µg/mL | 12.17 ± 2.71 mm | 16.83 ± 2.71 mm and 16.83 ± 2.71^∗ mm | – | – | – | 250 µg/mL | 31.25 µg/mL | 31.25 µg/mL | 250 µg/mL | 31.25 µg/mL
Cc1cc(N=Nc2ccc([O][Ni][O]c3ccc(N=Nc4ccc(Br)c(C)c4)cc3C=Nc3nc(-c4ccc(Cl)cc4)cs3)c(C=Nc3nc(-c4ccc(Cl)cc4)cs3)c2)ccc1Br [Compound 6f, bis[4-{(4-bromo-3-methylphenyl)diazenyl}-2-{(4-(4-chlorophenyl)thiazol-2-ylimino)methyl}phenoxy] nickel] | – | – | – | 16.67 ± 1.37^∗ mm | 12.5 ± 1.52 mm | 39.73 ± 0.02 % | 53.38 ± 0.03 % | 63.38 ± 0.01 % | 79.53 ± 0.02% | – | 10.33 ± 1.75 mm | 15.17 ± 1.94 mm | – | – | – | 125 µg/mL | 31.25 µg/mL | – | 250 µg/mL | 31.25 µg/mL
